The text below walks through data of ChEMBL document CHEMBL1153490, “Spiroadamantyl 1,2,4-trioxolane, 1,2,4-trioxane, and 1,2,4-trioxepane pairs: relationship between peroxide bond iron(II) reactivity, heme alkylation efficiency, and antimalarial activity” (Bioorg Med Chem Lett, 2009).

By IC50 is commonly meant the concentration needed to halve the response being measured.

≈ marks a conversion by molar mass, not a printed value.

The test system of assay [1] is Plasmodium berghei. In words: Antimalarial activity as reduced parasitaemia after 3 days against Plasmodium berghei infected NMRI mice (Mus musculus) at 100 mg/kg peroral dose. Also on record: scale not given: the % may be the effect or the level left. As to conditions: route oral. It is filed as functional. Put shortly:
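Groups of three P. berghei-infected NMRI mice were dosed orally one day post-infection at 100 mg/kg. Compounds were dissolved or suspended in 3% ethanol and 7% Tween 80.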

The nature of assay [2]: Induction of heme alkylation measured within 30 seconds by visible spectrophotometry. Also on record: concentration or dose not given beside the values.
Assay [3] concerns Plasmodium falciparum (NF54). In words: Antimalarial activity against chloroquine-sensitive Plasmodium falciparum NF54.
The subject of assay [4] is Plasmodium falciparum. In words: Antimalarial activity against chloroquine-resistant Plasmodium falciparum K1 […]. The format is functional, organism-based.

In the case of `C1CC[C@]2(CC1)CCO[C@]1(OO2)C2CC3CC(C2)CC1C3`, the figures for the Activity in assay [1] and in assay [2] were 0% and 25%, respectively. The same compound registered a 50% inhibitory concentration (IC50) in assay [3] of more than 1 µg/mL.
As for `C[C@@]1(c2ccccc2)OOC2(O1)C1CC3CC(C1)CC2C3` (stereo not given in full), the Activity in assay [1] was 99%; in assay [2] it was 67%. The results for the IC50 in assay [4] and in assay [3] were 0.0029 µg/mL (≈ 0.0101 µM) and 0.0034 µg/mL (≈ 0.0119 µM), respectively.
`C[C@@H]1CC[C@H]2[C@@H](C)C(=O)O[C@@H]3O[C@@]4(C)CC[C@@H]1[C@]32OO4` [ARTEMISININ] showed an Activity in assay [1] of 98%. This compound also showed an IC50 in assay [3] of 0.0028 µg/mL (≈ 0.00992 µM).
Take `c1ccc([C@H]2COC3(OO2)C2CC4CC(C2)CC3C4)cc1` (stereo not given in full): the values for the Activity in assay [1] and in assay [2] were 96% and 55%, respectively. Further, the IC50 in assay [4] stood at 0.0091 µg/mL (≈ 0.0318 µM); in assay [3], 0.019 µg/mL (≈ 0.0663 µM).
Turning to `c1ccc([C@H]2CCOC3(OO2)C2CC4CC(C2)CC3C4)cc1` (stereo not given in full), in assay [2], the Activity is 1%. Besides, the IC50 in assay [3] is more than 1 µg/mL.
For `C1CCC2(CC1)COC1(OO2)C2CC3CC(C2)CC1C3` (stereo not given), the results for the Activity in assay [1] and in assay [2] were 0% and 45%, respectively. Moreover, the 50% inhibitory concentration (IC50) was determined as 0.054 µg/mL (≈ 0.194 µM) in assay [4] and 0.044 µg/mL (≈ 0.158 µM) in assay [3].
Take `C1CCC2(CC1)OOC1(O2)C2CC3CC(C2)CC1C3` (stereo not given): the Activity is more than 99.99% in assay [1] and 86% in assay [2]. Moreover, in assay [3], the midpoint of inhibition, the IC50, lay at 0.0014 µg/mL (≈ 0.0053 µM).
On to `C[C@]1(c2ccccc2)COC2(OO1)C1CC3CC(C1)CC2C3` (stereo not given in full), for which, in assay [1], the Activity stood at 0%. Further, the half-maximal inhibitory concentration (IC50) in assay [4] worked out at 0.019 µg/mL (≈ 0.0632 µM); in assay [3], 0.022 µg/mL (≈ 0.0732 µM).
Turning to `c1ccc([C@@H]2OOC3(O2)C2CC4CC(C2)CC3C4)cc1` (stereo not given in full), the Activity in assay [1] worked out at 25%; in assay [2] it was 50%. Also, the values for the IC50 in assay [4] and in assay [3] were 0.4 µg/mL (≈ 1.47 µM) and more than 1 µg/mL, respectively.
Take `CC(C)(N)CNC(=O)C[C@H]1CC[C@]2(CC1)OO[C@]1(O2)C2CC3CC(C2)CC1C3`: in assay [2], the Activity came to 83%.
